Results from ChEMBL document CHEMBL1143659, “Discovery of a rhodanine class of compounds as inhibitors of Plasmodium falciparum enoyl-acyl carrier protein reductase” (J Med Chem, 2007).
In brackets after ≈: the same amount, converted by molar mass. Activity calls are given as the source filed them. The rule behind the calls is not given here.

Columns and labels:
[1] = biological target: T1, Enoyl-acyl-carrier protein reductase (Plasmodium falciparum, UniProt Q965D5); assay: (§1) Inhibition of Plasmodium falciparum recombinant enoyl ACP reductase expressed in BL21 (DE3) cells; format: biochemical
T1 sequence (Q965D5 whole entry): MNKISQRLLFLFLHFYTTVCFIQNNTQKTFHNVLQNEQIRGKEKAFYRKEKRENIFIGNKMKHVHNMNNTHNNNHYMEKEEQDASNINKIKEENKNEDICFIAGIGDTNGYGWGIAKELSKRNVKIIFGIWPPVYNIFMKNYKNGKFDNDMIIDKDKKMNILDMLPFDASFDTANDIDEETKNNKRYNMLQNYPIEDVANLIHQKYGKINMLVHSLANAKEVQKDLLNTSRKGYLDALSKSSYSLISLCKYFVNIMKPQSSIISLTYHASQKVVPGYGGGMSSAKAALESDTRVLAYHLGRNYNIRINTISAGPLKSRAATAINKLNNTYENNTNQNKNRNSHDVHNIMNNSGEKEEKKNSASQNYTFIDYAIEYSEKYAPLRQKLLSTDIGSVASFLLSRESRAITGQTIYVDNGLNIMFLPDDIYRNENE
Procedure, shortened: (§2)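 His-tagged enzyme from E. coli, Ni-NTA purified. Assay at 25 °C in 150 mM Tris-NaCl pH 7.5, 200 µM crotonoyl-CoA, 100 µM NADH, 200 nM enzyme, 1% DMSO; NADH oxidation followed as A340 decrease. Percent inhibition from residual activity across serial inhibitor dilutions; IC50 by nonlinear regression vs log concentration; mean of three sets.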

[2] = biological target: T1, Enoyl-acyl-carrier protein reductase; assay: Inhibition of Plasmodium falciparum recombinant enoyl ACP reductase expressed in BL21 (DE3) cells with respect to NADH; format: cell-based
Procedure, shortened: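 Ki via Dixon plot (x-intercept). NADH fixed at 50 and 100 µM, crotonoyl-CoA 200 µM, 200 nM enzyme; inhibitor varied from 1 nM up to its IC50. A340 NADH-consumption assay at 25 °C, pH 7.5; mean of three sets.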

[3] = biological target: T1, Enoyl-acyl-carrier protein reductase; assay: Inhibition of Plasmodium falciparum recombinant enoyl ACP reductase expressed in BL21 (DE3) cells with respect to crotonyl CoA; format: cell-based
Procedure, shortened: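 Ki via Dixon plot (x-intercept). Crotonoyl-CoA fixed at 100 and 200 µM, NADH 100 µM; inhibitor varied from 1 nM up to its IC50. Spectrophotometric NADH oxidation at 340 nm, 25 °C, Tris-NaCl pH 7.5; mean of three sets.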

[4] = biological target: T2, Enoyl-acyl-carrier protein reductase (Plasmodium falciparum) (UniProt Q965D5); assay: as §1; format: biochemical; procedure, shortened: as §2
T2 sequence (whole entry): T1 sequence (Q965D5 whole entry)

Plasmodium falciparum = assay: Growth inhibition of chloroquine-sensitive Plasmodium falciparum FCK2 in human erythrocytes after 96 hrs; format: functional, organism-based; conditions: FCK2, 96 h
Procedure, shortened: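 Synchronized early-trophozoite cultures (1-2% parasitemia, 2% hematocrit) in RPMI 1640 with 10% human serum, 0.225% bicarbonate, gentamycin; inhibitor in Me2SO (final ≤0.05%), added up to fourth day. Parasitemia scored by Giemsa-stained microscopy at 48 and 96 h against solvent control. IC50 by nonlinear regression of relative percent parasitemia vs log concentration; three independent experiments.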

| IC50 [1] [µM] | SMILES | further results |
| --- | --- | --- |
| > 100 | CCN(CC)c1ccc(N2C(=O)/C(=C/c3ccc(OC)cc3)SC2=S)cc1 | – |
| 50 | O=C(NC1CCCc2ccccc21)c1cc(Sc2cccc(Cl)c2)nc2ccccc12 (stereo not drawn) | – |
| > 100 | O=C1/C(=C/c2ccc(-c3cccc(Cl)c3)o2)SC(=S)N1c1cccc(Cl)c1 | – |
| > 100 | CCN1C(=O)/C(=C/c2ccc(N(CC)CC)cc2O)SC1=S | – |
| > 100 | CCc1ccc(/C=C2\SC(=S)N(CCCCCC(=O)OC)C2=O)cc1 | – |
| 0.87 | COc1ccc(N2C(=O)/C(=C/c3ccc(OC)c4ccccc34)SC2=S)cc1 | – |
| 10 | COc1ccc(/C=C2\SC(=S)N(c3ccc(O)cc3)C2=O)cc1 | Ki [2]: 9.1 µM; Ki [3]: 8.7 µM |
| 55 | COc1ccc(-c2cc(C(=O)Nc3cc(Cl)ccc3O)no2)cc1 | – |
| > 100 | COc1ccc(N2C(=O)/C(=C/c3ccc(C(C)C)cc3)SC2=S)cc1 | – |
| 0.87 | O=C1NC(=S)S/C1=C\c1ccc(-c2cccc(Cl)c2Cl)o1 | Ki [2]: 0.56 µM; Ki [3]: 0.48 µM |
| 6.5 | COc1cc(/C=C2\SC(=S)N(CCCCCC(=O)O)C2=O)ccc1OCc1ccc(Cl)cc1 | Ki [2]: 5.4 µM; Ki [3]: 5.1 µM |
| > 100 | COc1ccc(/C=C2\SC(=S)N(c3ccc(OC)cc3)C2=O)cc1 | – |
| > 100 | O=C1/C(=C/c2ccco2)SC(=S)N1c1cccc(F)c1 | – |
| > 100 | COC(=O)CCCCCN1C(=O)/C(=C/c2cccc(O)c2)SC1=S | – |
| 75 | O=C(Nc1cc(Cl)ccc1O)c1cc(-c2ccc(Cl)cc2)on1 | – |
| 70 | O=C1c2c(Cl)c(Cl)c(Cl)c(Cl)c2C(=O)N1c1ccc2[nH]c(/C=C/c3ccc(Cl)cc3)nc2c1 | – |
| 28.5 | Cc1ccc(-c2ccc(/C=C3\SC(=S)NC3=O)o2)cc1Cl | – |
| 50 | CC(C)(C)c1ccc(CS[n+]2cc3ccccc3c(=O)n2Nc2ccc(Cl)nn2)cc1 | – |
| 6 | O=C1NC(=S)S/C1=C\c1ccc(-c2cc(Cl)ccc2Cl)o1 | Ki [2]: 2.5 µM; Ki [3]: 2 µM |
| > 100 | O=C1/C(=C/c2cccc(O)c2)SC(=S)N1c1ccccc1 | – |
| > 100 | CCN1C(=O)/C(=C/c2cc(Cl)c(O)c(Cl)c2)SC1=S | – |
| > 100 | COc1ccc(N2C(=O)/C(=C/c3ccc(N(C)C)cc3)SC2=S)cc1 | – |
| > 100 | Cc1cc(/C=C2\SC(=S)N(CCCCCC(=O)O)C2=O)ccc1OCc1ccccc1 | – |
| – | CCCCOc1ccc(/C=C2\SC(=S)N(CCCCCC(=O)OC)C2=O)cc1 | Activity [4]: inactive |
| 0.035 | O=C1/C(=C/c2ccc(O)c(O)c2)SC(=S)N1c1ccccc1 | IC50 (Plasmodium falciparum): 0.75 µM; MIC (Plasmodium falciparum): 2.5 µM (≈ 0.824 µg/mL); Ki [2]: 0.032 µM; Ki [3]: 0.0042 µM |
| 1.7 | O=C1NC(=S)S/C1=C\c1ccc(-c2cccc(Cl)c2)o1 | Ki [2]: 1.05 µM; Ki [3]: 0.88 µM |

| IC50 [1] [µM] | SMILES | further results |
| --- | --- | --- |
| 60 | O=C(NCCN1CCCc2ccccc21)c1cc(-c2ccc(Cl)s2)nc2ccccc12 | – |
| 100 | O=C(O)CCCCCN1C(=O)/C(=C/c2c[nH]c3ccccc23)SC1=S | – |
| 6.1 | O=C1NC(=S)S/C1=C\c1ccc(-c2cc(Cl)cc(Cl)c2)o1 | Ki [2]: 5.5 µM; Ki [3]: 4.1 µM |
| 20 | O=C(O)c1cccc(-c2ccc(/C=C3\SC(=S)N(c4cccc(C(F)(F)F)c4)C3=O)o2)c1 | – |
| > 50 | COc1ccc(N2C(=O)/C(=C/c3c4ccccc4cc4ccccc34)SC2=S)cc1 | – |
| 25 | O=C1/C(=C/c2ccc(Cl)cc2Cl)SC(=S)N1c1ccc(O)cc1 | – |
| 7 | CCCCCCOc1ccc(/C=C2\SC(=S)N(CCCCCC(=O)O)C2=O)cc1OC | Ki [2]: 7.3 µM; Ki [3]: 6.6 µM |
| 45 | CCCOc1ccc(/C=C2\SC(=S)N(CCCCCC(=O)O)C2=O)cc1OC | – |
| > 100 | CCCCCOc1ccc(/C=C2\SC(=S)N(CCCCCC(=O)O)C2=O)cc1OC | – |
| > 100 | CC(C)c1ccc(/C=C2\SC(=S)N(CCCCCC(=O)O)C2=O)cc1 | – |
| 60 | COc1ccc(Cl)cc1NC(=O)c1cc(-c2ccc(Cl)s2)nc2ccccc12 | – |
| 35 | O=C1NC(=S)S/C1=C\c1ccc(-c2ccccc2Cl)o1 | – |
| > 100 | COC(=O)CCCCCN1C(=O)/C(=C/c2ccc(Cl)cc2)SC1=S | – |
| 0.87 | CN(C)c1ccc(/C=C2\SC(=S)N(c3ccc(O)cc3)C2=O)cc1 | – |
| – | CCOc1ccc(N2C(=O)/C(=C/c3cccc4ccccc34)SC2=S)cc1 | Activity [4]: inactive |
| – | COC(=O)CCCCCN1C(=O)/C(=C/c2cc(OC)c(OC)c(OC)c2)SC1=S | Activity [4]: inactive |
| 90 | CCc1nnc(NS(=O)(=O)c2ccc(N3C(=O)c4c(Cl)c(Cl)c(Cl)c(Cl)c4C3=O)cc2)s1 | – |
| 52 | Clc1ccc(CNc2nc(SCc3ccc(Cl)cc3)nc3ccccc23)cc1 | – |
| 1.5 | COc1ccc(N2C(=O)/C(=C/c3ccc(C=O)cc3)SC2=S)cc1 | Ki [2]: 14.4 µM; Ki [3]: 13.2 µM |
| 0.87 | COc1cc(/C=C2\SC(=S)N(c3ccc(O)cc3)C2=O)ccc1O | – |
| > 100 | CN(C)CCOC(=O)CCN1C(=O)/C(=C/c2ccc(Cl)cc2Cl)SC1=S | – |
| 50 | O=C(O)CCCN1C(=O)/C(=C/c2cn(-c3ccccc3)nc2-c2ccc(Cl)cc2)SC1=S | – |
| > 100 | COc1ccc(N2C(=O)/C(=C/c3ccccc3)SC2=S)cc1 | – |
| > 100 | O=C1/C(=C/c2cccc(O)c2)SC(=S)N1c1ccc(F)cc1 | – |
| 0.98 | O=C1NC(=S)S/C1=C\c1ccc(-c2ccc(Cl)c(Cl)c2)o1 | Ki [2]: 0.63 µM; Ki [3]: 0.51 µM |

| SMILES | IC50 [1] [µM] | further results |
| --- | --- | --- |
| CN(C)CCOC(=O)CCCCCN1C(=O)/C(=C/c2ccccc2)SC1=S | > 100 | – |
| Oc1cc(Cl)ccc1Oc1ccc(Cl)cc1Cl [TRICLOSAN] | 0.066 | Ki [3]: 0.66 µM |
| Cc1ccc(-c2ccc(/C=C3\SC(=S)N(C)C3=O)o2)cc1Cl | 0.87 | – |
| CN1C(=O)/C(=C/c2ccc(-c3cccc(Cl)c3)o2)SC1=S | 30.2 | – |
| CN1C(=O)/C(=C/c2ccc(-c3ccc(Cl)cc3Cl)o2)SC1=S | 0.87 | Activity [4]: inactive |
| O=C1/C(=C/c2ccc(-c3ccc(Cl)cc3)o2)SC(=S)N1c1cccc(Cl)c1 | > 100 | – |
| CN1C(=O)/C(=C/c2ccc(-c3cc(Cl)cc(Cl)c3)o2)SC1=S | 0.87 | – |
| CN1C(=O)/C(=C/c2ccc(-c3ccc(Cl)c(Cl)c3)o2)SC1=S | > 100 | – |
